Laboratory results from ChEMBL document CHEMBL1147868, “Synthesis of novel triazole derivatives as inhibitors of cytochrome P450 14alpha-demethylase (CYP51)” (2007).
Converted amounts (≈) assume the structure as drawn.

What was measured:
Type in all cases: functional
Candida parapsilosis = test: Antifungal activity against Candida parapsilosis ATCC 0306392 after 7 days by micro-broth dilution method; settings: Lodderomyces parapsilosis, ATCC 0306392, 168 h
Method in brief: (§1)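 Micro-broth dilution followed NCCLS methods, using an ATCC standard quality-control strain for C. parapsilosis and a clinical isolate for C. tropicalis. Compounds were dissolved in DMSO, serially diluted in growth medium and incubated at 35 C. MIC80 was the first well with about 80% growth reduction compared with the drug-free well.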

Candida albicans = test: Antifungal activity against Candida albicans ATCC Y0109 after 24 hrs by micro-broth dilution method
Method in brief: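 An ATCC standard quality-control strain was included in each run of an NCCLS micro-broth dilution assay. Compounds were dissolved in DMSO, serially diluted in growth medium and incubated at 35 C. Reading was at 24 h, and MIC80 was the first well showing roughly 80% growth reduction versus the drug-free control.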

Candida tropicalis = test: Antifungal activity against Candida tropicalis after 7 days by micro-broth dilution method; settings: 168 h; method in brief: as §1
Cryptococcus neoformans = test: Antifungal activity against Cryptococcus neoformans ATCC BLS108 after 72 hrs by micro-broth dilution method
Method in brief: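 This ATCC standard quality-control strain was tested in every assay by NCCLS microdilution. Test agents were dissolved in DMSO and serially diluted in growth medium. Cultures were incubated at 35 C and read at 72 h. MIC80 was the first well with approximately 80% reduced growth relative to the drug-free well.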

Aspergillus fumigatus = test: Antifungal activity against Aspergillus fumigatus after 7 days by micro-broth dilution method; settings: 168 h
Method in brief: (§2)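 Clinical isolates supplied by a hospital were tested by NCCLS broth microdilution. Compounds were dissolved in DMSO, serially diluted in growth medium, inoculated and incubated at 35 C. Growth was read at 7 days for filamentous fungi. MIC80 was taken as the first well with about 80% less growth than the drug-free well.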

Trichophyton rubrum = test: Antifungal activity against Trichophyton rubrum after 7 days by microbroth dilution method; settings: 168 h; method in brief: as §2
Fonsecaea compacta = test: Antifungal activity against Fonsecaea compacta after 7 days by micro-broth dilution method; settings: 168 h; method in brief: as §2
Microsporum = test: Antifungal activity against Microsporum gypseum after 7 days by micro-broth dilution method; settings: 168 h; method in brief: as §2

MIC80 (Candida parapsilosis) [µg/mL] | MIC80 (Candida albicans) [µg/mL] | MIC80 (Candida tropicalis) [µg/mL] | MIC80 (Cryptococcus neoformans) [µg/mL] | MIC80 (Aspergillus fumigatus) [µg/mL] | MIC80 (Trichophyton rubrum) [µg/mL] | MIC80 (Fonsecaea compacta) [µg/mL] | MIC80 (Microsporum) [µg/mL] | Structure (SMILES)
0.0625 (≈ 0.105 µM) | 0.0625 (≈ 0.105 µM) | 0.0039 (≈ 0.00654 µM) | 0.25 (≈ 0.419 µM) | 1 (≈ 1.68 µM) | 0.25 (≈ 0.419 µM) | 0.25 (≈ 0.419 µM) | 0.25 (≈ 0.419 µM) | COc1ccc(C(=O)Nc2ccc(N3CCN(CC(O)(Cn4cncn4)c4ccc(F)cc4F)CC3)c(F)c2)cc1OC (configuration not stated)
0.0625 (≈ 0.108 µM) | 1 (≈ 1.73 µM) | 1 (≈ 1.73 µM) | 1 (≈ 1.73 µM) | 4 (≈ 6.91 µM) | 0.25 (≈ 0.432 µM) | 0.25 (≈ 0.432 µM) | 0.25 (≈ 0.432 µM) | CCCc1ccc(C(=O)Nc2ccc(N3CCN(CC(O)(Cn4cncn4)c4ccc(F)cc4F)CC3)c(F)c2)cc1 (configuration not stated)
0.25 (≈ 0.432 µM) | 1 (≈ 1.73 µM) | 0.25 (≈ 0.432 µM) | 0.0625 (≈ 0.108 µM) | 4 (≈ 6.91 µM) | 0.25 (≈ 0.432 µM) | 0.25 (≈ 0.432 µM) | 0.25 (≈ 0.432 µM) | CC(C)c1ccc(C(=O)Nc2ccc(N3CCN(CC(O)(Cn4cncn4)c4ccc(F)cc4F)CC3)c(F)c2)cc1 (configuration not stated)
0.0039 (≈ 0.00843 µM) | 0.0152 (≈ 0.0329 µM) | 0.0152 (≈ 0.0329 µM) | 0.0152 (≈ 0.0329 µM) | 1 (≈ 2.16 µM) | 0.0152 (≈ 0.0329 µM) | 0.0625 (≈ 0.135 µM) | 0.0152 (≈ 0.0329 µM) | O=[N+]([O-])c1ccc(N2CCN(CC(O)(Cn3cncn3)c3ccc(F)cc3F)CC2)c(F)c1 (configuration not stated)
< 0.0039 | 0.0152 (≈ 0.0274 µM) | 0.0152 (≈ 0.0274 µM) | 0.0152 (≈ 0.0274 µM) | 4 (≈ 7.21 µM) | 0.0152 (≈ 0.0274 µM) | 0.0625 (≈ 0.113 µM) | 0.0625 (≈ 0.113 µM) | O=C(Nc1ccc(N2CCN(CC(O)(Cn3cncn3)c3ccc(F)cc3F)CC2)c(F)c1)c1ccccc1F (configuration not stated)
1 (≈ 1.69 µM) | 1 (≈ 1.69 µM) | 1 (≈ 1.69 µM) | 1 (≈ 1.69 µM) | 16 (≈ 27 µM) | 1 (≈ 1.69 µM) | 0.0625 (≈ 0.105 µM) | 0.0625 (≈ 0.105 µM) | CCCCc1ccc(C(=O)Nc2ccc(N3CCN(CC(O)(Cn4cncn4)c4ccc(F)cc4F)CC3)c(F)c2)cc1 (configuration not stated)
0.0039 (≈ 0.00703 µM) | 0.0152 (≈ 0.0274 µM) | 0.0152 (≈ 0.0274 µM) | 0.0152 (≈ 0.0274 µM) | 1 (≈ 1.8 µM) | 0.25 (≈ 0.451 µM) | 0.0625 (≈ 0.113 µM) | 0.0152 (≈ 0.0274 µM) | O=C(Nc1ccc(N2CCN(CC(O)(Cn3cncn3)c3ccc(F)cc3F)CC2)c(F)c1)c1ccc(F)cc1 (configuration not stated)
0.0152 (≈ 0.0266 µM) | 0.0152 (≈ 0.0266 µM) | 0.0152 (≈ 0.0266 µM) | 0.25 (≈ 0.438 µM) | 1 (≈ 1.75 µM) | 0.0152 (≈ 0.0266 µM) | 0.0625 (≈ 0.109 µM) | 0.0152 (≈ 0.0266 µM) | O=C(Nc1ccc(N2CCN(CC(O)(Cn3cncn3)c3ccc(F)cc3F)CC2)c(F)c1)c1ccccc1Cl (configuration not stated)
0.0152 (≈ 0.0266 µM) | 0.25 (≈ 0.438 µM) | 0.0625 (≈ 0.109 µM) | 0.25 (≈ 0.438 µM) | 4 (≈ 7.01 µM) | 0.0625 (≈ 0.109 µM) | 0.25 (≈ 0.438 µM) | 0.0625 (≈ 0.109 µM) | O=C(Nc1ccc(N2CCN(CC(O)(Cn3cncn3)c3ccc(F)cc3F)CC2)c(F)c1)c1cccc(Cl)c1 (configuration not stated)
0.0152 (≈ 0.0266 µM) | 0.0625 (≈ 0.109 µM) | 0.0152 (≈ 0.0266 µM) | 0.25 (≈ 0.438 µM) | 0.25 (≈ 0.438 µM) | 0.0625 (≈ 0.109 µM) | 0.0625 (≈ 0.109 µM) | 0.25 (≈ 0.438 µM) | O=C(Nc1ccc(N2CCN(CC(O)(Cn3cncn3)c3ccc(F)cc3F)CC2)c(F)c1)c1ccc(Cl)cc1 (configuration not stated)
0.0152 (≈ 0.0251 µM) | 0.25 (≈ 0.413 µM) | 0.0625 (≈ 0.103 µM) | 0.0625 (≈ 0.103 µM) | 0.25 (≈ 0.413 µM) | 0.0625 (≈ 0.103 µM) | 0.25 (≈ 0.413 µM) | 0.0039 (≈ 0.00644 µM) | O=C(Nc1ccc(N2CCN(CC(O)(Cn3cncn3)c3ccc(F)cc3F)CC2)c(F)c1)c1ccc(Cl)cc1Cl (configuration not stated)
0.0625 (≈ 0.102 µM) | 0.0625 (≈ 0.102 µM) | 0.0625 (≈ 0.102 µM) | 0.25 (≈ 0.406 µM) | 4 (≈ 6.5 µM) | 0.0625 (≈ 0.102 µM) | 0.25 (≈ 0.406 µM) | 0.25 (≈ 0.406 µM) | O=C(Nc1ccc(N2CCN(CC(O)(Cn3cncn3)c3ccc(F)cc3F)CC2)c(F)c1)c1cccc(Br)c1 (configuration not stated)
0.0152 (≈ 0.0276 µM) | 0.0625 (≈ 0.114 µM) | 0.0152 (≈ 0.0276 µM) | 0.0625 (≈ 0.114 µM) | 1 (≈ 1.82 µM) | 0.0625 (≈ 0.114 µM) | 0.25 (≈ 0.454 µM) | 0.0152 (≈ 0.0276 µM) | Cc1ccccc1C(=O)Nc1ccc(N2CCN(CC(O)(Cn3cncn3)c3ccc(F)cc3F)CC2)c(F)c1 (configuration not stated)
0.0152 (≈ 0.0276 µM) | 0.0625 (≈ 0.114 µM) | 0.0152 (≈ 0.0276 µM) | 0.0625 (≈ 0.114 µM) | 1 (≈ 1.82 µM) | 0.0625 (≈ 0.114 µM) | 0.25 (≈ 0.454 µM) | 0.0152 (≈ 0.0276 µM) | Cc1cccc(C(=O)Nc2ccc(N3CCN(CC(O)(Cn4cncn4)c4ccc(F)cc4F)CC3)c(F)c2)c1 (configuration not stated)
